ChEMBL document CHEMBL4145451, “1,3,5-triazaspiro[5.5]undeca-2,4-dienes as selective Mycobacterium tuberculosis dihydrofolate reductase inhibitors with potent whole cell activity” (Eur J Med Chem, 2018)
≈ marks a conversion by molar mass, not a printed value.

Assays:
[1] = test system: Mycobacterium tuberculosis; assay: Antimycobacterial activity against GFP-fused Mycobacterium tuberculosis H37Rv after 7 days BacTiter-Glo assay; type: functional; details: 168 h
Dihydrofolate reductase [2] = target: T1, Dihydrofolate reductase (Mycobacterium tuberculosis, UniProt P9WNX1); assay: Inhibition of Mycobacterium tuberculosis H37Rv DHFR expressed in Escherichia coli BL21(DE3) assessed as reduction in consumption of NADPH using DHF as substrate preincubated for 1 min followed by DHF addition and measured for 2 mins by spectrophotometric method
T1 sequence (P9WNX1 whole entry): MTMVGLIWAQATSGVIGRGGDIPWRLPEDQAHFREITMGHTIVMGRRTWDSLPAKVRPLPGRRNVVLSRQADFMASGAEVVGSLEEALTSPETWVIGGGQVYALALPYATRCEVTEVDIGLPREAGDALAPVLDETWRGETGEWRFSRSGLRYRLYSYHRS

Dihydrofolate reductase [3] = target: T1, Dihydrofolate reductase; assay: Inhibition of Mycobacterium tuberculosis H37Rv DHFR expressed in Escherichia coli assessed as reduction in consumption of NADPH using DHF as substrate by fluorescence method
Dihydrofolate reductase [4] = target: T2, Dihydrofolate reductase (Homo sapiens, UniProt P00374); assay: Inhibition of human DHFR assessed as reduction in consumption of NADPH using DHF as substrate by fluorescence method
T2 sequence (P00374 whole entry): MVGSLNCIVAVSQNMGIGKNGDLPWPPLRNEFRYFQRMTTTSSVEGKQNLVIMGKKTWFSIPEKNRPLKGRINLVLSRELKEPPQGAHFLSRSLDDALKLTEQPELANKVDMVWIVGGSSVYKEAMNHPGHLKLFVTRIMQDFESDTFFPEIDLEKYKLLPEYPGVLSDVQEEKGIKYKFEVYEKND

[5] = test system: Mycobacterium tuberculosis; assay: Antimycobacterial activity against Mycobacterium tuberculosis H37Rv infected in human THP1 cells after 5 days by Steady-Glo luminescence assay; type: functional; details: 120 h
Dihydrofolate reductase [6] = target: T1, Dihydrofolate reductase; assay: Inhibition of Mycobacterium tuberculosis His-tagged DHFR assessed as reduction in consumption of NADPH using DHF as substrate measured every 30 secs over 6 mins by spectrophotometric method
Dihydrofolate reductase [7] = target: T2, Dihydrofolate reductase; assay: Inhibition of recombinant human DHFR assessed as reduction in consumption of NADPH using DHF as substrate measured every 30 secs over 6 mins by spectrophotometric method
[8] = Selectivity index, ratio of IC50 for inhibition of recombinant human DHFR to IC50 for inhibition of Mycobacterium tuberculosis His-tagged DHFR
In short: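 Spectrophotometric DHFR assay at room temperature in 0.15 M potassium phosphate, pH 7, with 50 µM DHF, 60 µM NADPH and 1.5 × 10^-3 units recombinant human DHFR or 0.3 ng/mL recombinant Mtb DHFR, plus serial inhibitor concentrations in DMSO. NADPH use is followed at 340 nm every 30 s for 6 min. Slope versus uninhibited gives % inhibition, and IC50 comes from log-dose curves. SI = human IC50 / Mtb IC50.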

[9] = Intrinsic clearance in male rat liver microsomes at 3 uM preincubated for 5 mins followed by NADPH addition measured up to 45 mins by LC-MS/MS analysis; type: ADME, microsome; details: read-out: CLH
In short: (§1)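 Compound (final 3 µM) was incubated with male or female rat liver microsomes (0.3 mg protein/mL) in 0.1 M phosphate pH 7.4. After a 5 min pre-incubation at 37 °C, NADPH (final 1 mM) was added to start the reaction. Samples were taken at 0, 5, 10, 15, 30 and 45 min and the remaining compound was quantified by LC-MS.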

[10] = Aqueous solubility of compound in pH 7.4 solution after 90 mins by UV method; type: physicochemical; details: aqueous solution pH 7.4, pH 7.4
In short: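 Compound was diluted from a 10 mM DMSO stock to final 3.13–100 µM in 45 mM ethanolamine/potassium dihydrogen phosphate/potassium acetate buffer, pH 7.4. After 90 min at room temperature the solution was filtered and diluted with acetonitrile and buffer. Absorbance was read at 330 nm.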

[11] = test system: Mycobacterium tuberculosis; assay: Antimycobacterial activity against Mycobacterium tuberculosis H37Rv after 10 days by broth dilution method; type: functional; details: 240 h
In short: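 Broth microdilution. Mid-log cultures (OD600 0.4–0.6) were diluted and added to 2-fold serial compound dilutions in DMSO, giving a final 5 × 10^5 CFU/mL in 7H9-albumin-dextrose-catalase-glycerol-Tween 80. Plates were sealed and incubated at 37 °C for 10 days with shaking at 80 rpm. OD600 was read; MIC50 and MIC90 are the lowest concentrations giving 50% and 90% growth inhibition. Rifampicin and DMSO served as controls. Means of 3 independent experiments.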

[12] = Half life in female rat liver microsomes at 3 uM preincubated for 5 mins followed by NADPH addition measured up to 45 mins by LC-MS/MS analysis; type: ADME, microsome; in short: as §1
[13] = Selectivity index, ratio of CC50 for cytotoxicity against human HepG2 cells to MIC90 for antimycobacterial activity against Mycobacterium tuberculosis H37Rv; type: toxicity, cell-based; details: HepG2 cells versus Mycobacterium tuberculosis H37Rv, read-out: Selectivity Index
In short: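 H37Rv grown to mid-log (OD600 0.4–0.6), 5 × 10^5 CFU/mL, in supplemented 7H9 with 2-fold compound dilutions (DMSO), 10 days at 37 °C shaken. MIC90 is the lowest concentration giving 90% inhibition by OD600. HepG2 cells in DMEM/10% FBS are exposed to 2-fold dilutions, and CC50 (50% viability loss) is read by MTS absorbance at 490 nm. SI = CC50/MIC90. Means of 3 independent experiments.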

[14] = Hemolytic activity in human RBC after 24 hrs; type: ADME, cell-based, Erythrocyte; details: red blood cells (erythrocytes), read-out: LC50
In short: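 Red blood cells were PBS-washed and resuspended at 10^6/mL, then incubated 24 h with compound. After centrifugation at 1000 g for 10 min, supernatant absorbance was read at 540 nm. PBS served as the negative control and 0.1% Triton X-100 as the positive control. Reported as LC50.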

[15] = Intrinsic clearance in female rat liver microsomes at 3 uM preincubated for 5 mins followed by NADPH addition measured up to 45 mins by LC-MS/MS analysis; type: ADME, microsome; details: read-out: CLH; in short: as §1
[16] = Half life in male rat liver microsomes at 3 uM preincubated for 5 mins followed by NADPH addition measured up to 45 mins by LC-MS/MS analysis; type: ADME, microsome; in short: as §1
[17] = Cytotoxicity against human HepG2 cells assessed as reduction in cell viability by MTS assay; type: cell-based
In short: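 HepG2 cells were grown in DMEM with 10% heat-inactivated FBS at 37 °C and 5% CO2, then exposed to 2-fold serially diluted compound. Viability was read by MTS absorbance at 490 nm. CC50 is the concentration giving a 50% viability drop, taken from the absorbance-versus-concentration plot. Triton X-100 was the positive control. Means of 3 independent experiments.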

A549 = assay: Cytotoxicity against human A549 cells; type: cell-based
Dihydrofolate reductase [18] = target: T2, Dihydrofolate reductase; assay: Inhibition of human DHFR
[19] = Cytotoxicity against African green monkey Vero cells by MTT assay; type: cell-based; details: chlorocebus sabaeus
Dihydrofolate reductase [20] = target: T2, Dihydrofolate reductase; assay: Inhibition of human DHFR assessed as reduction in consumption of NADPH using DHF as substrate incubated for 3 mins measured for 2 mins by spectrophotometric method
[21] = test system: Mycobacterium tuberculosis; assay: Antimycobacterial activity against Mycobacterium tuberculosis H37Rv by resazurin dye based two-fold dilution assay; type: functional
Dihydrofolate reductase [22] = target: T1, Dihydrofolate reductase; assay: Inhibition of Mycobacterium tuberculosis H37Rv DHFR assessed as reduction in consumption of NADPH using DHF as substrate incubated for 3 mins measured for 2 mins by spectrophotometric method

COC(=O)CC[C@H](NC(=O)c1ccc(N(C)Cc2cnc3nc(N)nc(N)c3n2)cc1)C(=O)OC
MIC90 [1]: 0.2 to 0.4 µM (≈ 0.0965 to 0.193 µg/mL) | IC50 (Dihydrofolate reductase [2]): 0.05 µM

COc1ccc(-c2nc3c(N)nc(N)nc3nc2C(C)C)cc1
IC50 (Dihydrofolate reductase [3]): 0.0545 µM | IC50 (Dihydrofolate reductase [4]): 0.382 µM | MIC90 [5]: 2.9 µM (≈ 0.9 µg/mL)

Cl.NC1=NC2(CCCCC2)N(Cc2cn(CCCCCOc3ccc4oc(=O)ccc4c3)nn2)C(N)=N1
IC50 (Dihydrofolate reductase [6]): > 100 µM

Cl.NC1=NC2(CCCCC2)N(c2ccc(OCc3cn(CCCc4ccccc4)nn3)cc2)C(N)=N1
IC50 (Dihydrofolate reductase [7]): 3.67 µM | Ratio IC50 [8]: 0.63 | IC50 (Dihydrofolate reductase [6]): 5.82 µM

N#Cc1ccc(Cn2ccc3c4c(N)nc(N)nc4ccc32)cc1
IC50 (Dihydrofolate reductase [3]): 0.0101 µM | IC50 (Dihydrofolate reductase [4]): 0.0068 µM | MIC90 [5]: 0.5 µM (≈ 0.157 µg/mL)

Cl.NC1=NC2(CCCCC2)N(c2ccc(OCc3cn(CCCCOc4ccc5ccc(=O)oc5c4)nn3)cc2)C(N)=N1
microsomal CLint at 3 µM [9]: 39.2 µL/min/mg | solubility at 1.5 h [10]: 95.8 µM | MIC50 [11]: 0.01 µM | MIC90 [11]: 0.025 µM | IC50 (Dihydrofolate reductase [7]): 15.3 µM | half-life at 3 µM [12]: 1.89 h | Ratio IC50 [8]: 18.7 | selectivity ratio [13]: > 4000 | HC50 at 24 h [14]: > 100 µM | microsomal CLint at 3 µM [15]: 20.4 µL/min/mg | half-life at 3 µM [16]: 0.983 h | IC50 (Dihydrofolate reductase [6]): 0.82 µM | CC50 [17]: > 100 µM

NC1=NC2(CCCCC2)N(Cc2ccc(Cl)cc2)C(N)=N1
IC50 (A549): > 100 µM | IC50 (Dihydrofolate reductase [18]): > 100 µM

Nc1nc(N)nc(-c2ccc(OCc3ccc(Cl)cc3)cc2)n1
CC50 [19]: 333 µM | IC50 (Dihydrofolate reductase [20]): 83.3 µM | MIC [21]: 1.76 µM (≈ 0.577 µg/mL) | IC50 (Dihydrofolate reductase [22]): 5.17 µM

CCOC(=O)CC[C@H](NC(=O)c1ccc(N(C)Cc2cnc3nc(N)nc(N)c3n2)cc1)C(=O)OCC
MIC90 [1]: 0.6 µM (≈ 0.306 µg/mL) | IC50 (Dihydrofolate reductase [2]): 0.03 µM

Nc1nc(N)nc(-c2ccc(OCc3cccc(Cl)c3)cc2)n1
CC50 [19]: 387 µM | IC50 (Dihydrofolate reductase [20]): 72.5 µM | MIC [21]: 1.57 µM (≈ 0.515 µg/mL) | IC50 (Dihydrofolate reductase [22]): 5.62 µM

Cl.NC1=NC2(CCCCC2)N(c2ccc(OCc3cn(CCCOc4ccc5ccc(=O)oc5c4)nn3)cc2)C(N)=N1
microsomal CLint at 3 µM [9]: 27.8 µL/min/mg | solubility at 1.5 h [10]: > 100 µM | MIC50 [11]: 0.01 µM | MIC90 [11]: 0.025 µM | IC50 (Dihydrofolate reductase [7]): 12 µM | half-life at 3 µM [12]: 4.51 h | Ratio IC50 [8]: 8.95 | selectivity ratio [13]: > 4000 | HC50 at 24 h [14]: > 100 µM | microsomal CLint at 3 µM [15]: 8.6 µL/min/mg | half-life at 3 µM [16]: 1.39 h | IC50 (Dihydrofolate reductase [6]): 1.34 µM | CC50 [17]: > 100 µM

Cc1c(Cc2ccccc2Br)cnc2nc(N)nc(N)c12
IC50 (Dihydrofolate reductase [3]): 0.0082 µM | IC50 (Dihydrofolate reductase [4]): 0.0076 µM | MIC90 [5]: 1.3 µM (≈ 0.447 µg/mL)
